Most compounds without a hit are left out; they make up all but 2.9% or so of the library.
HTRA1 inhibitor: HTRA1 (human) protease inhibition | Q92743 | recombinant HTRA1, FP-rhodamine activity-based probe, fluorescence polarization | AID 504803 | 0.5% of 340,000 active | inhibition, % at 5.96 µM; in the data active = inhibition above about 36%;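 note: 0% = enzyme with DMSO and 100% = wells lacking enzyme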
mABHD4 FP: inhibits mouse alpha/beta hydrolase domain 4. purified mABHD4, FP-Rh probe fluorescence polarization. inhibition, % at 8.92 µM. 0.54% of 370,000 active;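 active = inhibition exceeding the mean over every tested compound plus 3 SD, cut at about 30% in these data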;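 note: 0% = plate median of compound wells and 100% = S159A mutant with DMSO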
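System: mouse ABHD4 enzyme, wild type / Medium: HEPES pH 7.0, NaCl, Pluronic buffer / Reagent: FP-Rh activity-based fluorescent probe / Control set: S159A mutant high control, sample median low control / Detection: fluorescence polarization with parallel and perpendicular emission, 525/598 nm / Schedule: 45 min + 60 min at 25 °C / Compound dosing: 8.92 µM, single dose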
PAD4 FP inh: PAD4 (human) enzyme inhibition | Q9UM07 | recombinant PAD4, RCA probe fluorescence polarization | inhibition, % at 6.36 µM | 0.41% of 330,000 active | AID 485272;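 active = percent inhibition above a cutoff equal to the mean of all tested compounds plus 3 SD, cut at about 15% in these data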;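 note: 0% = PAD4 with RCA probe and DMSO and 100% = probe without PAD4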
SIAE inh: human SIAE inhibition, primary screen; Q9HAT2; 0.69% of 370,000 active; SIAE FP-Rh probe binding, fluorescence polarization; AID 1053197; inhibition, % at 9.66 µM;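 active = inhibition above a cutoff: mean of compounds within the control limits plus 3 SD of those, cut at about 17% in these data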;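 note: 0% = plate median of compound wells and 100% = probe without SIAE protein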
Target sequence (Q9HAT2 whole entry, looked up): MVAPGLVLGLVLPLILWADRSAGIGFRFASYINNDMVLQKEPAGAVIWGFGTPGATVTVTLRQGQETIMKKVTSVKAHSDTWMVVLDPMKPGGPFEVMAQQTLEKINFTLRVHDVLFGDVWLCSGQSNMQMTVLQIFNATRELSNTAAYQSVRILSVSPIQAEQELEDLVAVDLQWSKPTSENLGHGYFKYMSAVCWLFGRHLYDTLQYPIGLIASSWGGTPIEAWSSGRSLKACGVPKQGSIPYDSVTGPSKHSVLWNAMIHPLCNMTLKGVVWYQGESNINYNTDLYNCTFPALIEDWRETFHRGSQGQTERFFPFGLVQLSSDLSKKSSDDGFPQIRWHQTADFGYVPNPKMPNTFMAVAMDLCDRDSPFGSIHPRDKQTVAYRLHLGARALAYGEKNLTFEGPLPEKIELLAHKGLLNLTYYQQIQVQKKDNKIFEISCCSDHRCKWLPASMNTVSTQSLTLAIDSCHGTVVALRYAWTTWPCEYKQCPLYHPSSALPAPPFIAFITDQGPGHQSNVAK
PRMT1 inh: PRMT1 (human) inhibition, primary screen; Q99873; recombinant PRMT1, activity-based probe fluorescence polarization; inhibition, % at 2.79 µM; 1.3% of 370,000 active;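 active = inhibition above about 21% made by adding two undisclosed values, limit read from the data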
TCR CD3 inh: inhibitors of human TCR-CD3 interaction. TAMRA-labeled TCR probe fluorescence, biochemical. 0.37% of 360,000 active. AID 651800. inhibition, % at 9.4 µM; in the data active = inhibition above about 19%;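 note: recombinant mutant TCR 2C K166C tagged with TAMRA read by polarization; 0% = receptor in buffer alone and 100% = receptor with positive control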
PRMT1 confirm: PRMT1 (human) inhibition, FP confirmation | shares compounds with PRMT1 inh | recombinant His-PRMT1, activity-based probe fluorescence polarization | inhibition, % at 2.79 µM | 42% of 3,300 active;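 active = mean inhibition across replicates above the hit cutoff derived for the earlier primary screen, cut at about 22% in these data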
* marks the source's active call; other numbers are inactive results; . = no result given.

SMILES	HTRA1 inhibitor	mABHD4 FP	PAD4 FP inh	SIAE inh	PRMT1 inh	TCR CD3 inh	PRMT1 confirm
CC[C@]1(C(=O)OC)[C@H]2C(=O)N(Cc3ccccc3)C(=O)[C@H]2[C@H]2CN=C(SCC(=O)c3ccccc3)N21	-7	0	5	1	54*	2	58*
O=C1CCNc2ccc(-c3ccccc3)cc21	-7	11	-1	-3	75*	0	79*
C=CCn1c(C)cc(-c2csc(NCC)n2)c1C	30	21	0	8	11	-3	.
Cc1cc([N+](=O)[O-])nn1Cc1ccc(C(=O)N/N=C/c2ccc(F)cc2)cc1	-9	2	0	1	-2	0	.
C[C@H]1COc2cccc(F)c2S(=O)(=O)N1C	.	4	.	3	0	.	.
O=C(c1c(F)cccc1F)N1CCC(Oc2cccnc2)CC1	.	2	.	5	0	.	.
CCOc1c(OC(C)=O)ccc(/C=C2\N=C(SCC)SC2=O)c1[N+](=O)[O-]	13	23	4	4	27*	13	7
Cc1cccc(N2C(=O)CC(Sc3nc(C)cc(C)n3)C2=O)c1 (centres undefined)	-3	-1	-4	-6	2	7	.
Cc1ccc(OCCC(=O)OCC(=O)Nc2ccc3c(c2)OCCO3)cc1	-4	6	6	-3	32*	3	9
Cc1ccc(Cn2c(=O)sc3ccccc3c2=O)cc1	-24	-5	-6	-5	3	3	.
O=C(NC1CCCCN(Cc2ccc(Cl)cc2)C1=O)c1cccs1 (centres undefined)	.	2	.	-2	4	.	.
CC/C(=C/c1sc2ccccc2[n+]1CC)SC	1	10	-2	-2	66*	2	7
CCOC(=O)N1CCN(C(=O)c2ccc3oc(CCCc4ccccc4)nc3c2)CC1	4	-5	-3	-1	31*	4	-1
Cc1cccc(N2C(=O)CC(Sc3nnc(C)s3)C2=O)c1 (centres undefined)	-7	-1	-4	5	61*	0	44*
CCN(C(=O)c1ccco1)c1nc(CC(=O)Nc2ccc(Cl)cc2)cs1	-47	-5	-1	-3	6	3	.
CCSc1nc(=S)n(Cc2ccccc2)c(C)c1C(C)=O	-1	10	-3	-6	4	6	.
COC(=O)C1CN(Cc2ccccc2)CCS(=O)(=O)N1Cc1cccc(Cl)c1 (centres undefined)	.	-12	.	-8	-3	.	.
COc1cccc(OCc2nc(-c3cccc([N+](=O)[O-])c3)no2)c1	.	-11	3	-2	4	-2	.
CC1(C)CC(=O)C2=C(C1)Nc1[nH]c(=S)[nH]c(=O)c1C2c1ccccc1 (centres undefined)	5	2	2	-14	66*	10	6
CS(=O)(=O)N[C@@H]1C[C@@H]2O[C@@H](CO)CC[C@@H]2O[C@@H]1CCc1ccc(-c2ccccc2F)cc1	.	-7	.	0	-2	.	.
COc1ccc2c(c1)CN1C(=O)N(C3CCCC3)S(=O)(=O)CC21 (centres undefined)	.	6	.	-8	3	.	.
O=C(CSc1ccc(-c2ccco2)nn1)NCc1ccc(Cl)cc1	-8	5	-4	-1	44*	-8	10
CC(NC(=O)/C(C#N)=C/c1ccc(Cl)c([N+](=O)[O-])c1)c1ccccc1 (centres undefined)	.	6	-2	-6	5	-5	.
CCN(c1ccc(NS(=O)(=O)c2cc(Cl)ccc2Cl)cc1)C(C)C	7	12	-1	-3	32*	-14	12
O=C(CNC(=O)c1ccccc1)NCC(=O)OCC(=O)c1ccc([N+](=O)[O-])cc1	-1	4	-3	-6	35*	6	49*
SMILES	HTRA1 inhibitor	mABHD4 FP	PAD4 FP inh	SIAE inh	PRMT1 inh	TCR CD3 inh	PRMT1 confirm
O=c1[nH]c2cc3c(cc2cc1CN(Cc1ccccc1)Cc1nnnn1Cc1ccco1)OCCO3	-2	-8	.	1	52*	3	20
COc1ccccc1NC(=O)CSc1nccc(=O)[nH]1	5	.	-15	.	.	.	.
CCN(CC)S(=O)(=O)c1cccc(-c2n[nH]c(=S)n2/N=C/c2ccc(OC(F)F)cc2)c1	-13	3	2	9	51*	6	34*
Cc1ccc(N/C=C/C(=O)c2cccs2)cc1C	.	-5	-4	0	0	11	.
Cc1cc([N+](=O)[O-])cnc1N1CCOCC1	4	-4	1	-1	-3	7	.
Cc1cc(C(=O)Nc2ccccc2C)c2ccccc2n1	-1	7	-4	-4	-1	-3	.
CC(C)CN1C(=O)C[C@@]2(C(=O)N(C)c3ccc(NC(=O)c4cc(F)ccc4F)cc32)C1c1ccccc1 (some centres undefined)	.	0	.	-110	-2	.	.
CCCC(=O)OCCNc1cc(Sc2nccn2C)c2nonc2c1[N+](=O)[O-]	-1	0	2	4	72*	8	40*
c1ccc(Cn2ccc3ccc(-c4ccc5ccn(Cc6cccc(-c7ccsc7)c6)c5c4)cc32)cc1	.	-2	.	-7	4	.	.
CCCCCCn1c(-c2cccs2)n[nH]c1=S	-6	-6	-2	2	41*	-5	5
FC(F)(F)c1ccc(Cl)c(-n2c(-c3cc(-c4ccco4)[nH]n3)n[nH]c2=S)c1	-4	11	-7	-1	25*	12	28*
COc1ccc(N2C(=O)CC(N3CCCCC3)C2=O)cc1 (centres undefined)	-5	3	-3	9	80*	1	0
COC(=O)[C@]12C[C@H](CC(=O)NCCCCc3ccccc3)C(=O)N(Cc3ccco3)C1=C[C@H](C1CCCC1)O[C@@H]2C	.	1	.	0	4	.	.
Clc1ccc(-n2c(Cc3cccs3)nnc2SC/C=C/c2ccccc2)cc1	.	-2	.	-2	1	.	.
C=CCN1C(=O)[C@H](CC(=O)NCC2CCCCC2)[C@@]2(C(=O)OCC)CCCC=C12	.	-7	.	-3	-3	.	.
Cc1c(O)nc(SCC(=O)Nc2cccc(C(F)(F)F)c2)n(-c2ccccc2)c1=O	1	5	.	3	95*	-7	75*
Nc1cccnc1Sc1cc(Cl)cc(Cl)c1	-6	1	1	-6	62*	8	3
Cc1ccc(NC(=S)C2=C(O)c3ccccc3N(C)S2(=O)=O)cc1	0	5	2	-1	13	0	.
O=C1CC(N2CCN(c3ccc(F)cc3)CC2)C(=O)N1c1ccc(F)cc1 (centres undefined)	1	0	-1	-2	0	8	.
CCOC(=O)CC[C@@H]1CC[C@]2(CCCN(C(=O)C3CCCC3)C2)O1	.	6	.	2	-1	.	.
COc1cc2c(cc1NC(=O)CSc1nnc(-c3ccccc3F)n1-c1ccc(C)cc1)oc1ccccc12	.	-9	.	4	3	.	.
c1ccc2sc(Nc3nc4cc5c(cc4s3)OCO5)nc2c1	-3	7	-2	7	-1	-8	.
